Publication PMC4291750 (Journal of the American Chemical Society, 2014)

How the values were obtained:
[1] = test system: PSMA-expressing RM1.PGLS cells phagocytosed by IFN-γ-primed U937 cells; assay: Cell phagocytosis assay; assay type: cell-based, murine
Outline: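 RM1.PGLS targets were stained adherent with DiO (final 1.9 μM), detached with 0.5 mM EDTA/EGTA and checked by trypan blue. 1.25×10^4 targets and 10^5 IFN-γ-primed, DiD-stained U937 (E:T 8:1; range 2:1–20:1 also tested) in Assay Media, ±test compound ±inhibitors. Spun 200 rcf 2 min, 1 h at 37 °C, then flow cytometry. % targets phagocytosed minus background. Imaging-cytometry counterpart: formaldehyde-fixed, CD14/CD11b-APC plus Hoechst, events scored as cup or engulfment. Dunnett ANOVA versus no compound.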

[2] = test system: PSMA-coated beads phagocytosed by IFN-γ-primed U937 cells; assay: Bead phagocytosis assay; assay type: cell-based
Outline: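 Effectors were U937 cells primed 72 h with IFN-γ (final 2 ng/mL, medium changed daily) and stained with DiD (final 1.9 μM, 30 min, 37 °C). Targets were 6 μm fluorescent streptavidin beads loaded with avi-tagged PSMA. 4×10^4 beads and 10^5 effectors (E:T 2.5:1) in phenol-free RPMI/10% low-IgG FBS, ±test compound ±competitor (PSMA ligand or anti-FcγRI antibody). Spun 200 rcf 2 min, 37 °C 1 h, stopped on ice, flow cytometry. % targets phagocytosed minus no-compound background; mean of ≥duplicates ±SD.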

[3] = test system: isogenic PSMA-negative RM1 tumor line; assay: Cell phagocytosis assay, PSMA-negative control; assay type: cell-based, murine; conditions: U937 effector cells
[4] = test system: IFN-γ-primed U937 cells with PSMA-coated beads; assay: ROS production; assay type: cell-based
Outline: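 U937 cells primed 72 h with IFN-γ (final 2 ng/mL, daily medium change). 3×10^5 cells/mL in phenol-free RPMI/10% low-IgG FBS mixed with test compound, with or without 10^5 PSMA-coated beads/mL. 2.5 mM lucigenin solution added (stock). Plate spun 200 rcf 2 min. Chemiluminescence read every 2 min for 60–90 min; peak luminescence taken. Mean of ≥duplicates ±SD.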

RM1-hPSMA cells = assay: Compound cytotoxicity assay; assay type: cell-based, murine; conditions: cell index over 24 hours, vs 1% DMSO
Outline: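 12 500 RM1-hPSMA cells per well were plated 36 h beforehand in DMEM (4.5 g/L glucose, 10% FBS, pen/strep, 2 mM glutamine, 1 mM pyruvate). Impedance cell index was recorded at 37 °C, 5% CO2, with cell-free medium as background. At time 0 medium was replaced with test compound at various concentrations, 1% DMSO vehicle or 3% Triton. Readings every 2 min for 3 h, then every 10 min for 21 h.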

| Structure (SMILES) | effect of competitor on SyAM-P3-induced cell phagocytosis ([1]; RM1.PGLS targets) | effect of competitor on SyAM-P3-induced bead phagocytosis ([2]; 50 nM SyAM-P3) | effect of competitor on SyAM-P1-induced bead phagocytosis ([2]; SyAM-P1-induced effector responses) | phagocytosis of PSMA-expressing RM1.PGLS cells ([1]; U937 effector cells) | phagocytosis of PSMA-coated beads, comparison between SyAMs ([2]; primed U937 effector cells) | phagocytosis of PSMA-negative RM1 cells [3] | ROS production in the absence of target beads ([4]; no PSMA-labeled beads) | superoxide burst response ([4]; with PSMA-coated beads, lucigenin chemiluminescence) | cytotoxicity in the absence of effector cells (RM1-hPSMA cells) |
| --- | --- | --- | --- | --- | --- | --- | --- | --- | --- |
| O=C(O)CCC(CP(=O)(O)O)C(=O)O (stereo not drawn) [2-PMPA] | suppressed | suppressed in a concentration-dependent manner | abrogated |  |  |  |  |  |  |
| CC(=O)N[C@H](C(=O)N[C@@H](CC(N)=O)C(=O)N[C@@H](CO)C(=O)N[C@H]1CSSC[C@@H](C(=O)NCC(=O)N[C@@H](CC(=O)O)C(=O)N[C@@H](CC(=O)O)C(=O)N[C@@H](CCCCNC(=O)CCCC(=O)NCCOCCOCCOCC(=O)NCCCC[C@H](NC(=O)COCCOCCOCCNC(=O)CCCC(=O)NCCCC[C@H](NC(=O)[C@H](CC(=O)O)NC(=O)[C@H](CC(=O)O)NC(=O)CNC(=O)[C@@H]2CSSC[C@H](NC(=O)[C@H](CO)NC(=O)[C@H](CC(N)=O)NC(=O)[C@@H](NC(C)=O)C(C)C)C(=O)N[C@@H](CC(C)C)C(=O)N[C@@H](CC(C)C)C(=O)N[C@@H](CC(C)C)C(=O)N3CCC[C@H]3C(=O)N[C@@H](CC(N)=O)C(=O)N[C@@H](CC(C)C)C(=O)N[C@@H](CC(C)C)C(=O)NCC(=O)N2)C(=O)N[C@@H](CCCCNC(=O)CCCC[C@@H]2SC[C@@H]3NC(=O)N[C@@H]32)C(N)=O)C(=O)NCc2cn(-c3cc(C(=O)NCCCCCC(=O)NCCCCCC(=O)NCCCCCC(=O)NCCCCCC(=O)NCCCCCC(=O)NCCCCCC(=O)NCc4cn(CCCC[C@H](NC(=O)N[C@@H](CCC(=O)O)C(=O)O)C(=O)O)nn4)cc(C(=O)NCCCCCC(=O)NCCCCCC(=O)NCCCCCC(=O)NCCCCCC(=O)NCCCCCC(=O)NCCCCCC(=O)NCc4cn(CCCC[C@H](NC(=O)N[C@@H](CCC(=O)O)C(=O)O)C(=O)O)nn4)c3)nn2)C(=O)N[C@@H](CCCCNC(=O)CCCC[C@@H]2SC[C@@H]3NC(=O)N[C@@H]32)C(N)=O)NC(=O)CNC(=O)[C@H](CC(C)C)NC(=O)[C@H](CC(C)C)NC(=O)[C@H](CC(N)=O)NC(=O)[C@@H]2CCCN2C(=O)[C@H](CC(C)C)NC(=O)[C@H](CC(C)C)NC(=O)[C@H](CC(C)C)NC1=O)C(C)C [SyAM-P3] |  |  |  | significant levels of target cell phagocytosis | both more potent and more efficacious than earlier-generation molecules | only minimal levels of phagocytosis | required the presence of PSMA-labeled beads | both more potent and more efficacious than earlier-generation molecules | non-cytotoxic |
